# According to publication PMC4021529 (British Journal of Cancer, 2014):
# “Also recorded” adds a separate entry of the source. Marks after values point to notes of the source that are not given here.
# Legend:
# Type in all cases: in vivo, human
# [1] = Adverse events; conditions: schedule B
# [2] = system: advanced solid tumours; assay: Objective tumour response; conditions: for median PFS: all dose groups
# Outline: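 Patients with advanced solid tumours at two Taiwanese sites. Test compound given as a 2-h IV infusion on day 1 (schedule A) or days 1 and 8 (schedule B), every 3 weeks. CT or MRI at baseline and at the end of every other course, assessed by RECIST 1.0. PFS estimated by Kaplan–Meier.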
# [3] = Plasma pharmacokinetics; conditions: for clearance / AUC(0-inf) / MRT / Vd: human, plasma, iv; for AUC0–∞,norm / Cmax,norm / AUC0–168,norm: gMean, dose normalised
# [4] = 200 mg (n=3), irrespective of relatedness
# [5] = total (n=27), irrespective of relatedness
# [6] = schedule A, 100 mg (n=3), first 2-h i.v. infusion
# [7] = schedule A, 200 mg (n=3), first 2-h i.v. infusion
# [8] = schedule A, 250 mg (n=5), first 2-h i.v. infusion
# [9] = schedule A, 300 mg (n=16), first 2-h i.v. infusion
smiles,measurement,setting,value
CC[C@@H]1C(=O)N(C)c2cnc(Nc3ccc(C(=O)N[C@H]4CC[C@H](N5CCN(CC6CC6)CC5)CC4)cc3OC)nc2N1C(C)C [volasertib],"Hypokalaemia grade 3, number of patients",[1]; [4],1 n
same,"Ileus grade 3, number of patients",[1]; [4],2 n
same,"Infection grade 3, number of patients",[1]; [4],1 n
same,"Leukopenia grade 4, number of patients",[1]; [4],1 n
same,"Neutropenia grade 4, number of patients",[1]; [4],2 n
same,"Thrombocytopenia grade 3, number of patients",[1]; [4],2 n
same,"Upper GI haemorrhage grade 3, number of patients",[1]; [4],1 n
same,"drug-related anaemia, incidence",[1]; all doses,18.5%
same,"drug-related leukopenia, incidence",[1]; all doses,33.3%
same,"drug-related neutropenia, incidence",[1]; all doses,33.3%
same,"drug-related thrombocytopenia, incidence",[1]; all doses,14.8%
same,"Abdominal distension grade 3, number of patients",[1]; [5],1 (3.7) n (%)
same,"Abdominal pain grade 3, number of patients",[1]; [5],2 (7.4) n (%)
same,"Anaemia grade 3, number of patients",[1]; [5],4 (14.8) n (%)
same,"Anaemia grade 4, number of patients",[1]; [5],2 (7.4) n (%)
same,"Decreased appetite grade 3, number of patients",[1]; [5],1 (3.7) n (%)
same,"Dizziness grade 3, number of patients",[1]; [5],1 (3.7) n (%)
same,"Dyspnoea grade 3, number of patients",[1]; [5],1 (3.7) n (%)
same,"Fatigue grade 3, number of patients",[1]; [5],2 (7.4) n (%)
same,"Febrile neutropenia grade 3, number of patients",[1]; [5],1 (3.7) n (%)
same,"Hypokalaemia grade 3, number of patients",[1]; [5],2 (7.4) n (%)
same,"Ileus grade 3, number of patients",[1]; [5],2 (7.4) n (%)
same,"Infection grade 3, number of patients",[1]; [5],2 (7.4) n (%)
same,"Leukopenia grade 3, number of patients",[1]; [5],1 (3.7) n (%)
same,"Leukopenia grade 4, number of patients",[1]; [5],1 (3.7) n (%)
same,"Neutropenia grade 3, number of patients",[1]; [5],2 (7.4) n (%)
same,"Neutropenia grade 4, number of patients",[1]; [5],3 (11.1) n (%)
same,"Pain grade 3, number of patients",[1]; [5],2 (7.4) n (%)
same,"Rash grade 3, number of patients",[1]; [5],1 (3.7) n (%)
same,"Thrombocytopenia grade 3, number of patients",[1]; [5],2 (7.4) n (%)
same,"Upper GI haemorrhage grade 3, number of patients",[1]; [5],2 (7.4) n (%)
same,"Vomiting grade 3, number of patients",[1]; [5],1 (3.7) n (%)
same,partial responses in the study,"[2]; 59 treated patients, both schedules",two pre-treated patients; also recorded: Two partial responses
same,"duration of stable disease, individual patient","[2]; bladder urothelial cancer with lymph node metastasis, 50 mg schedule B",> 8 months
same,patients with stable disease as best overall response,"[2]; overall, both schedules",26 (44.1%) patients (%)
same,patients with stable disease as best overall response,[2]; schedule A,14 (43.8%) patients (%)
same,median PFS,[2]; schedule A,49 days
same,patients with stable disease as best overall response,[2]; schedule B,12 (44.4%) patients (%)
same,median PFS,[2]; schedule B,56 days
same,best response of individual patient,"[2]; ureteral urothelial carcinoma (wild-type FGFR3), 350 mg schedule A, two courses",partial response
same,apparent terminal half-life (t1/2),"[3]; 2-h i.v. infusion, summary across doses",135 h
same,clearance,[3],> 770 mL/min
same,AUC(0-inf),[3]; 100 mg,2140 ng·h/mL
same,MRT,[3]; 100 mg,163 h
same,Vd,[3]; 100 mg,7600 L
same,clearance,[3]; 100 mg,780 mL/min
same,AUC(0-inf),[3]; 200 mg,3280 ng·h/mL
same,MRT,[3]; 200 mg,98.2 h
same,Vd,[3]; 200 mg,5980 L
same,clearance,[3]; 200 mg,1020 mL/min
same,AUC(0-inf),[3]; 250 mg,6140 ng·h/mL
same,MRT,[3]; 250 mg,109 h
same,Vd,[3]; 250 mg,4440 L
same,clearance,[3]; 250 mg,679 mL/min
same,AUC(0-inf),[3]; 300 mg,6260 ng·h/mL
same,MRT,[3]; 300 mg,103 h
same,Vd,[3]; 300 mg,4920 L
same,clearance,[3]; 300 mg,798 mL/min
same,AUC(0-inf),[3]; 350 mg,9790 ng·h/mL
same,MRT,[3]; 350 mg,93 h
same,Vd,[3]; 350 mg,3320 L
same,clearance,[3]; 350 mg,596 mL/min
same,elimination route,"[3]; low exposures of main metabolite, data not shown",primarily eliminated unchanged
same,"AUC0–∞,norm",[3]; [6],21.4 ng·h/mL/mg
same,"Cmax,norm",[3]; [6],1.86 ng/mL/mg
same,"AUC0–∞,norm",[3]; [7],16.4 ng·h/mL/mg
same,"Cmax,norm",[3]; [7],2.70 ng/mL/mg
same,"AUC0–∞,norm",[3]; [8],24.6 ng·h/mL/mg
same,"Cmax,norm",[3]; [8],2.16 ng/mL/mg
same,"AUC0–∞,norm",[3]; [9],20.9 ng·h/mL/mg
same,"Cmax,norm",[3]; [9],1.63 ng/mL/mg
same,"AUC0–∞,norm","[3]; schedule A, 350 mg (n=2), first 2-h i.v. infusion",28.0 ^a (ng h ml^−1) mg^−1
same,"Cmax,norm","[3]; schedule A, 350 mg (n=3), first 2-h i.v. infusion",1.93 ng/mL/mg
same,"AUC0–168,norm","[3]; schedule B, 50 mg (n=3), first 2-h i.v. infusion",11.8 ^b (ng h ml^−1) mg^−1
same,"Cmax,norm","[3]; schedule B, 50 mg (n=4), first 2-h i.v. infusion",2.12 ng/mL/mg
same,"Cmax,norm","[3]; schedule B, 100 mg (n=3), first 2-h i.v. infusion",2.34 ng/mL/mg
same,AUC0–168,"[3]; schedule B, 100 mg, first 2-h i.v. infusion, n=2, individual values",1390 ng·h/mL
same,"AUC0–168,norm","[3]; schedule B, 150 mg (n=14), first 2-h i.v. infusion",12.6 ^d (ng h ml^−1) mg^−1
same,"Cmax,norm","[3]; schedule B, 150 mg (n=15), first 2-h i.v. infusion",1.56 ng/mL/mg
same,"AUC0–168,norm","[3]; schedule B, 200 mg (n=2), first 2-h i.v. infusion",16.6 ^a (ng h ml^−1) mg^−1
same,"Cmax,norm","[3]; schedule B, 200 mg (n=3), first 2-h i.v. infusion",2.05 ng/mL/mg
same,accumulation,"[3]; schedule B, administration on day 1 and day 8",No accumulation
